Assay results as given in ChEMBL document CHEMBL1138589, “Development of novel aminoglycoside (NB54) with reduced toxicity and enhanced suppression of disease-causing premature stop mutations” (J Med Chem, 2009).
pIC50: −log10 of the molar value. In brackets after ≈: the same amount, converted by molar mass.

How the values were obtained:
Nucleic Acid [1] = test: Suppression of IDUA W402X nonsense mutant cDNA translation in TNT rabbit reticulocyte lysate transcription translation system at 25 to 100 uM at 30 degC after 90 mins by luciferase reporter gene assay
In short: (§1)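 A dual luciferase reporter plasmid carrying the nonsense-mutation context was used. Luciferase activities were read with a dual luciferase assay kit after incubation, and readthrough was calculated by a previously described method. Translation inhibition was monitored as the ratio of Renilla luciferase activity with versus without aminoglycoside.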

[2] = Ototoxicity in mouse organ of Corti cochlear explants assessed as outer hair cell loss at 1 mM by F-actin staining; format: toxicity; details: 1000 µM
In short: (§2)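 Cochlea dissected from postnatal day 3 mice; organ of Corti/spiral ganglion flat preparation cultured serum-free (BME, supplement, 1% BSA, 2 mM glutamine, glucose, penicillin) at 37°C, 5% CO2, 24 h before medium swapped for drug-containing medium. Fixed in 4% paraformaldehyde, permeabilized with Triton X-100, blocked with goat serum, F-actin stained with fluorescent phalloidin; basal segments examined.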

Nucleic Acid [3] = test: Suppression of PCDH15 R245X nonsense mutant cDNA translation in TNT rabbit reticulocyte lysate transcription translation system at 25 to 100 uM at 30 degC after 90 mins by luciferase reporter gene assay; in short: as §1
[4] = Toxicity against african green monkey COS7 cells; format: cell-based, COS-7; details: chlorocebus aethiops, read-out: LC50 (the source's name)
Nucleic Acid [5] = test: Suppression of CFTR G542X nonsense mutant cDNA translation in TNT rabbit reticulocyte lysate transcription translation system at 25 to 100 uM at 30 degC after 90 mins by luciferase reporter gene assay; in short: as §1
Escherichia coli [6] = test: Inhibition of protein translation in Escherichia coli by coupled transcription/translation assay; format: functional
Nucleic Acid [7] = test: Suppression of CFTR W1282X nonsense mutant cDNA translation in TNT rabbit reticulocyte lysate transcription translation system at 25 to 100 uM at 30 degC after 90 mins by luciferase reporter gene assay; in short: as §1
[8] = Ototoxicity in mouse organ of Corti cochlear explants assessed as inner hair cell loss at 0.1 mM by F-actin staining; format: toxicity; details: 100 µM; in short: as §2
Nucleic Acid [9] = test: Suppression of Dystrophin R3381X nonsense mutant cDNA translation in TNT rabbit reticulocyte lysate transcription translation system at 25 to 100 uM at 30 degC after 90 mins by luciferase reporter gene assay; in short: as §1
Nucleic Acid [10] = test: Suppression of IDUA Q70X nonsense mutant cDNA translation in TNT rabbit reticulocyte lysate transcription translation system at 25 to 100 uM at 30 degC after 90 mins by luciferase reporter gene assay; in short: as §1
HEK293 = test: (§3) Toxicity against HEK293 cells; format: cell-based; details: human, hek293; read-out: LC50 (the source's name)
Ribosomal RNA A-site [11] = test: Binding affinity to human cytoplasmic ribosomal RNA A-site assessed as thermal stability at compound/RNA ratio of 5 by UV melting profile method; format: nucleic-acid assay
In short: (§4)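 UV melting of RNA A-site model oligonucleotide, 2 µM in strand, drug 0 to 10 µM, in 10 mM EPPS (pH 7.0), 10 mM NaCl. RNA preheated 85 °C 5 min and slowly cooled. Absorbance read at 274 nm, 1 cm path, 0.5 °C steps with 1.5 min equilibration per step; ΔTm derived.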

[12] = Ototoxicity in mouse organ of Corti cochlear explants assessed as outer hair cell loss at 0.1 mM by F-actin staining; format: toxicity; details: 100 µM; in short: as §2
Mus musculus = test: Acute toxicity in iv dosed BALB/c mouse assessed as mortality administered as single dose after 4 days; format: organism-based; details: in vivo, 96 h
In short: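 Male BALB/c mice, […] (18-20 g), 12 h light/dark cycle at 20-22 °C, food and water ad libitum. Single intravenous tail-vein injection of 150 µL of drug in PBS (pH 7), 8 animals per concentration. Appearance, behaviour and mortality were monitored for 4 days, and LD50 was derived by the Reed and Muench method.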

Escherichia coli [13] = test: Antibacterial activity against Escherichia coli R477-100 by double-microdilution method; format: functional
Nucleic Acid [14] = test: Suppression of PCDH15 R3X nonsense mutant cDNA translation in african green monkey COS7 cells at 1 mg/mL; format: cell-based; details: COS-7
In short: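 Dual luciferase reporter carrying PCDH15-R3X transfected into COS-7 cells by lipofection. Compound added 5 h post-transfection. Luciferase activity measured with a dual luciferase assay system, and readthrough calculated by a previously described method.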

[15] = Ototoxicity in mouse organ of Corti cochlear explants assessed as outer hair cell loss at 0.2 mM by F-actin staining; format: toxicity; details: 200 µM; in short: as §2
[16] = Ototoxicity in mouse organ of Corti cochlear explants assessed as inner hair cell loss at 0.2 mM by F-actin staining; format: toxicity; details: 200 µM; in short: as §2
Nucleic Acid [17] = test: Suppression of PCDH15 R3X nonsense mutant cDNA translation in TNT rabbit reticulocyte lysate transcription translation system at 25 to 100 uM at 30 degC after 90 mins by luciferase reporter gene assay; in short: as §1
MDCK = test: (§5) Toxicity against MDCK cells; format: cell-based, Canis lupus familiaris; details: dog, mdck; read-out: LC50 (the source's name)
[18] = Ototoxicity in mouse organ of Corti cochlear explants assessed as inner hair cell loss at 1 mM by F-actin staining; format: toxicity; details: 1000 µM; in short: as §2
Nucleic Acid [19] = test: Suppression of PCDH15 R3X nonsense mutant cDNA translation in african green monkey COS7 cells at 0.25 mg/mL; format: cell-based; details: COS-7
In short: (§6)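 COS-7 cells were lipofected with the dual luciferase construct carrying PCDH15 R3X, and drugs were added 5 h after transfection at varying concentrations. Maximal doses were set from LC50 in COS-7 cells to keep cell viability above 80%. Stop-codon readthrough was read by dual luciferase assay and calculated by a previously described method.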

[20] = as §3; format: cell-based; details: human, HEK293 cells; read-out: LC50 (the source's name)
Nucleic Acid [21] = test: Suppression of PCDH15 R3X nonsense mutant cDNA translation in african green monkey COS7 cells at 0.5 mg/mL; format: cell-based; details: COS-7; in short: as §6
[22] = as §5; format: cell-based, Canis lupus familiaris; details: dog, MDCK cells; read-out: LC50 (the source's name)
Ribosomal RNA A-site [23] = test: Binding affinity to human cytoplasmic ribosomal RNA A-site; format: nucleic-acid assay; in short: as §4

In the case of NCC[C@H](O)C(=O)N[C@@H]1C[C@H](N)[C@@H](O[C@H]2O[C@H](CO)[C@@H](O)[C@H](O)[C@H]2N)[C@H](O[C@@H]2O[C@H](CN)[C@@H](O)[C@H]2O)[C@H]1O, the Activity (Nucleic Acid [1]) was 50%, the Activity [2] was “Non-toxic” and the Activity (Nucleic Acid [3]) was 50%. The CC50 ([4]; cos-7) was 9300 µM, the Activity (Nucleic Acid [5]) was 50% and the pIC50 (Escherichia coli [6]; Escherichia coli) was 6.80. The Activity (Nucleic Acid [7]) was 50%, the Activity [8] was “Non-toxic” and the Activity (Nucleic Acid [9]) was 50%. It also gave an Activity (Nucleic Acid [10]) of 50%, a CC50 (HEK293) of 2800 µM and a ΔTm (Ribosomal RNA A-site [11]) of 9.7 °C. For the same molecule, the Activity [12] was “Non-toxic”, the LD50 (Mus musculus) was 500 mg/kg and the MIC (Escherichia coli [13]) was 588 µM (≈ 327 µg/mL). For the same molecule, the Activity (Nucleic Acid [14]) was 5.25%, the Activity [15] was “Toxic” and the Activity [16] was “Toxic”. The Activity (Nucleic Acid [17]) was 50%, the CC50 (MDCK) was 3300 µM and the Activity [18] was “Non-toxic”.
In the case of GENTAMICIN [listing 1 of 2 here], the Activity (Nucleic Acid [1]) was 50%, the Activity (Nucleic Acid [3]) was 50% and the Activity (Nucleic Acid [5]) was 50%. It also gave an Activity (Nucleic Acid [7]) of 50%, an Activity (Nucleic Acid [9]) of 50% and an Activity (Nucleic Acid [10]) of 50%. The Activity (Nucleic Acid [19]) was 1.86%, the MIC (Escherichia coli [13]) was 6 µM and the Activity (Nucleic Acid [17]) was 50%.
In the case of NC[C@@H]1O[C@H](O[C@H]2[C@@H](O)[C@H](O[C@@H]3[C@@H](O)[C@H](N)C[C@H](N)[C@H]3O[C@H]3O[C@H](CO)[C@@H](O)[C@H](O)[C@H]3N)O[C@@H]2CO)[C@H](N)[C@@H](O)[C@@H]1O [PAROMOMYCIN], the Activity (Nucleic Acid [1]) was 40%, the Activity (Nucleic Acid [3]) was 40% and the CC50 ([4]; COS7 cells) was 1400 µM. For the same molecule, the Activity (Nucleic Acid [5]) was 40%, the pIC50 (Escherichia coli [6]; Escherichia coli) was 7.25 and the Activity (Nucleic Acid [7]) was 40%. For the same molecule, the Activity (Nucleic Acid [9]) was 40%, the Activity (Nucleic Acid [10]) was 40% and the CC50 [20] was 1200 µM. It also gave an LD50 (Mus musculus) of 80 mg/kg, an MIC (Escherichia coli [13]) of 22 µM (≈ 13.5 µg/mL) and an Activity (Nucleic Acid [21]) of 1.62%. For the same molecule, the Activity (Nucleic Acid [17]) was 40% and the CC50 [22] was 1500 µM.
With NC[C@H]1O[C@@H](O[C@@H]2[C@@H](O)[C@H](N)C[C@H](N)[C@H]2O[C@H]2O[C@H](CO)[C@@H](O)[C@H](O)[C@H]2N)[C@H](O)[C@@H]1O the Ka (Ribosomal RNA A-site [23]) was 4.7 ×10³ /M, the Activity (Nucleic Acid [1]) was 30% and the Activity [2] was “Non-toxic”. The Activity (Nucleic Acid [3]) was 30%, the CC50 ([4]; COS7 cells) was 10800 µM and the Activity (Nucleic Acid [5]) was 30%. For the same molecule, the pIC50 (Escherichia coli [6]; Escherichia coli) was 6.38, the Activity (Nucleic Acid [7]) was 30% and the Activity [8] was “Non-toxic”. The Activity (Nucleic Acid [9]) was 30%, the Activity (Nucleic Acid [10]) was 30% and the CC50 [20] was 7400 µM. The ΔTm (Ribosomal RNA A-site [11]) was 4.5 °C, the Activity [12] was “Non-toxic” and the LD50 (Mus musculus) was 240 mg/kg. The MIC (Escherichia coli [13]) was 790 µM (≈ 359 µg/mL), the Activity (Nucleic Acid [14]) was 2.75% and the Activity [15] was “Toxic”. The Activity [16] was “Toxic”, the Activity (Nucleic Acid [17]) was 30% and the CC50 [22] was 11500 µM. For the same molecule, the Activity [18] was “Non-toxic”.
Work on GENTAMICIN [listing 2 of 2 here] yielded a CC50 ([4]; cos-7) of 750 µM, a pIC50 (Escherichia coli [6]) of 7.70 and a CC50 (HEK293) of 1100 µM. It also gave an LD50 (Mus musculus) of 60 mg/kg and a CC50 (MDCK) of 780 µM.
